How the values were obtained:
[1] = target: T1, Corticotropin-releasing factor receptor 1 (Homo sapiens, UniProt P34998); assay: Binding affinity for human corticotropin releasing factor receptor 1
T1 sequence (P34998 whole entry): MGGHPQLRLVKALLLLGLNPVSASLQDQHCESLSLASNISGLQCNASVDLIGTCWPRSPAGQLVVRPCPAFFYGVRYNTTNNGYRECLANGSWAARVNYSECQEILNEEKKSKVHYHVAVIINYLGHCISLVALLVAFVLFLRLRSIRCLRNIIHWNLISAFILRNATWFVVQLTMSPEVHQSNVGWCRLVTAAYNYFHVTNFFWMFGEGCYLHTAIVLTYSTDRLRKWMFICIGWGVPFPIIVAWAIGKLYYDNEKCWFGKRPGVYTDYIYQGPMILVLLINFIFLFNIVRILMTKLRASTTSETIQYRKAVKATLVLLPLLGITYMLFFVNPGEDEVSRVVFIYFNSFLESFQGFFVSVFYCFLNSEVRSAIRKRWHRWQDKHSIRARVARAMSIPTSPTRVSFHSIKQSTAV

[2] = Maximum peak plasma concentration (dissolved in DMSO) at 10 mg/kg of p.o. administration in rat was determined; conditions: po
[3] = Terminal half life (dissolved in DMSO) at 2 mg/kg of intravenous administration in rat was determined; format: ADME, organism-based; design: dose 2 mg/kg, route intravenous; conditions: in vivo
Procedure, shortened: (§1)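 Rats dosed with the compound at 10 mg/kg orally and 2 mg/kg intravenously, in 10/10/80 Cremophor/DMSO/water. Dosing volumes were 3 mL/kg p.o. and 1 mL/kg i.v. Plasma concentrations were followed over time to derive clearance, volume of distribution, terminal half-life, oral AUC and oral bioavailability.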

[4] = Mean plasma area under curve (dissolved in DMSO) at 10 mg/kg of oral administration in rat was determined; format: ADME, organism-based; design: dose 10 mg/kg, route oral; procedure, shortened: as §1
[5] = Volume of distribution (dissolved in DMSO) at 2 mg/kg of […] administration in rat was determined; format: ADME, organism-based; design: dose 2 mg/kg; conditions: in vivo
[6] = Plasma clearance (dissolved in DMSO) at 2 mg/kg of intravenous administration in rat was determined
[7] = Terminal half life (dissolved in DMSO) at 2 mg/kg of intravenous administration in rat was determined; conditions: in vivo
[8] = Bioavailability (dissolved in DMSO) at 10 mg/kg of oral administration in rat was determined; format: ADME, organism-based; conditions: in vivo; procedure, shortened: as §1
[9] = Plasma clearance (dissolved in DMSO) at 2 mg/kg of intravenous administration in rat was determined; format: ADME, organism-based; design: dose 2 mg/kg, route intravenous; procedure, shortened: as §1
[10] = Volume of distribution (dissolved in DMSO) at 2 mg/kg of intravenous administration in rat was determined; format: ADME, organism-based; design: dose 2 mg/kg, route intravenous; conditions: in vivo; procedure, shortened: as §1
[11] = Brain concentration to plasma concentration ratio (dissolved in DMSO) at 2 mg/kg of intravenous administration in rat after 2 h; format: ADME, organism-based; design: dose 2 mg/kg, route intravenous; conditions: brain and plasma, read-out: B/P
Procedure, shortened: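 Compound given intravenously to rats at 2 mg/kg in 10/10/80 Cremophor/DMSO/water at 1 mL/kg. Brain and plasma concentrations were measured at 2 h and expressed as a brain-to-plasma ratio.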

Compound	Ki [1] [nM]	further results
CCN(Cc1ccccc1)Cc1c(C(F)(F)F)nc2n(-c3c(C)cc(C)cc3C)c3ccccc3n12	2770	
Cc1cc(C)c(-n2c3ccccc3n3c(CN(C)Cc4ccccc4)c(C(F)(F)F)nc23)c(C)c1	573	
CCCCN(CC)Cc1c(C(F)(F)F)nc2n(-c3c(C)cc(C)cc3C)c3ccccc3n12	704	
CCCN(Cc1c(C(F)(F)F)nc2n(-c3c(C)cc(C)cc3C)c3ccccc3n12)CC1CC1	23	Cmax [2]: 2380 ng/mL; half-life [3]: 4.1 h; AUC [4]: 11400 ng·h/mL; Vd [5]: 0.6 L/kg; CL/F [6]: 5.1 mL/min/kg; half-life [7]: 4.1 h; bioavailability [8]: 35%; clearance [9]: 5.1 mL/min/kg; Vd [10]: 0.6 L/kg; Kp at 2 h [11]: 0.03
CCCN(Cc1ccccc1)Cc1c(C(F)(F)F)nc2n(-c3c(C)cc(C)cc3C)c3ccccc3n12	4050	
Cc1cc(C)c(-n2c3ccccc3n3c(CN(CCC4CC4)CCC(F)(F)F)c(C(F)(F)F)nc23)c(C)c1	457	
Cc1cc(C)c(-n2c3ccccc3n3c(CN(CCc4ccccc4)CC(F)(F)F)c(C(F)(F)F)nc23)c(C)c1	744	
CCCN(CC1CC1)C(=O)c1c(CC)nc2n(-c3c(C)cc(C)cc3C)c3ccc(F)cc3n12	930	
CCCN(Cc1c(C(F)(F)F)nc2n(-c3c(C)cc(C)cc3C)c3ccccc3n12)CC1CCC1	26	
CCCN(CCc1ccccc1)Cc1c(C(F)(F)F)nc2n(-c3c(C)cc(C)cc3C)c3ccccc3n12	250	
CCCN(Cc1c(C)nc2n(-c3c(C)cc(C)cc3C)c3ccc(F)cc3n12)CC1CC1	59	
CCCCN(Cc1ccccc1)Cc1c(C(F)(F)F)nc2n(-c3c(C)cc(C)cc3C)c3ccccc3n12	7710	
CCN(Cc1c(C(F)(F)F)nc2n(-c3c(C)cc(C)cc3C)c3ccccc3n12)CC1CC1	28	
CCCN(CCc1ccccc1)Cc1c(C(F)(F)F)nc2n(-c3ccc(Cl)cc3Cl)c3ccccc3n12	1600	
CCCN(CCC(F)(F)F)Cc1c(C(F)(F)F)nc2n(-c3c(C)cc(C)cc3C)c3ccccc3n12	68	
Cc1cc(C)c(-n2c3ccccc3n3c(CN(CCC4CC4)CC(F)(F)F)c(C(F)(F)F)nc23)c(C)c1	653	
Cc1cc(C)c(-n2c3ccccc3n3c(CN(CCc4ccccc4)CCc4ccccc4)c(C(F)(F)F)nc23)c(C)c1	333	
CCCN(CC1CC1)C(=O)c1c(CC)nc2n(-c3c(C)cc(C)cc3C)c3ccccc3n12	570	
Cc1cc(C)c(-n2c3ccccc3n3c(CN(CCC(F)(F)F)CC(F)(F)F)c(C(F)(F)F)nc23)c(C)c1	291	
CCCN(CC1CC1)C(=O)c1c(C(F)(F)F)nc2n(-c3c(C)cc(C)cc3C)c3ccccc3n12	3560	
CCCN(Cc1c(C(F)(F)F)nc2n(-c3c(C)cc(C)cc3C)c3ccccc3n12)CC(F)(F)F	75	
CCCN(Cc1c(CC)nc2n(-c3c(C)cc(C)cc3C)c3ccccc3n12)CC1CC1	21	

Continued by falling Ki [1], values first:

Ki [1] [nM]	Compound	further results
1410	CCN(CCC1CC1)Cc1c(C(F)(F)F)nc2n(-c3c(C)cc(C)cc3C)c3ccccc3n12	
1180	CCCN(CC1CC1)C(=O)c1c(C)nc2n(-c3c(C)cc(C)cc3C)c3ccc(F)cc3n12	
618	Cc1cc(C)c(-n2c3ccccc3n3c(CN(CCc4ccccc4)CCC(F)(F)F)c(C(F)(F)F)nc23)c(C)c1	
410	CCCN(CCc1ccccc1)Cc1c(C(F)(F)F)nc2n(-c3ccc(C(C)C)cc3Br)c3ccccc3n12	
370	CCCN(Cc1c(C(F)(F)F)nc2n(-c3ccc(Cl)cc3Cl)c3ccccc3n12)CC1CC1	
362	CCCN(CCC1CC1)Cc1c(C(F)(F)F)nc2n(-c3c(C)cc(C)cc3C)c3ccccc3n12	
360	CCCN(CC1CC1)C(=O)c1c(C)nc2n(-c3c(C)cc(C)cc3C)c3ccccc3n12	
240	FC(F)(F)c1nc2n(-c3ccc(Cl)cc3Cl)c3ccccc3n2c1CN(CC1CC1)CC1CC1	
150	CCCN(Cc1c(C(F)(F)F)nc2n(-c3ccc(C(C)C)cc3Br)c3ccccc3n12)CC1CC1	
150	CCCN(Cc1c(CC)nc2n(-c3c(C)cc(C)cc3C)c3ccc(F)cc3n12)CC1CC1	
138	C=CCN(CC=C)Cc1c(C(F)(F)F)nc2n(-c3c(C)cc(C)cc3C)c3ccccc3n12	
75	CCCN(Cc1c(C(F)(F)F)nc2n(-c3c(C)cc(C)cc3C)c3ccccc3n12)CC(F)(F)C(F)(F)F	
54	CC(C)c1ccc(-n2c3ccccc3n3c(CN(CC4CC4)CC4CC4)c(C(F)(F)F)nc23)c(Br)c1	
53	Cc1cc(C)c(-n2c3ccccc3n3c(CN(CC4CCC4)CC(F)(F)F)c(C(F)(F)F)nc23)c(C)c1	
34	Cc1cc(C)c(-n2c3ccccc3n3c(CN(CC4CC4)CC(F)(F)C(F)(F)F)c(C(F)(F)F)nc23)c(C)c1	
20	CCCN(Cc1c(C)nc2n(-c3c(C)cc(C)cc3C)c3ccccc3n12)CC1CC1	
13	Cc1cc(C)c(-n2c3ccccc3n3c(CN(CCC(F)(F)F)CC4CC4)c(C(F)(F)F)nc23)c(C)c1	
11	Cc1cc(C)c(-n2c3ccccc3n3c(CN(CC4CC4)CC4CC4)c(C(F)(F)F)nc23)c(C)c1	
7.1	Cc1cc(C)c(-n2c3ccccc3n3c(CN(CC4CC4)CC(F)(F)F)c(C(F)(F)F)nc23)c(C)c1	
